Results on 20 compounds are retold here after ChEMBL document CHEMBL1127072, “Discovery and synthesis of methyl 2,5-dimethyl-4-[2- (phenylmethyl)benzoyl]-1H-pyrrole-3-carboxylate (FPL 64176) and analogues: the first examples of a new class of calcium channel activator” (J Med Chem, 1993).

pEC50: −log10 of the molar value.

Test [1] is filed under the species Cavia porcellus. Kind of test: Tested for the force increase in guinea pig atria. The class given is functional. An outline of the steps: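 Inotropic activity was measured on guinea pig atria paced at 1 Hz. EC50 is the concentration that raises developed tension to 50% of the isoprenaline maximum.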
Test [2] concerns GH3. Kind of test: Tested for the increase in [Ca2+] uptake into rat pituitary growth hormone3 (GH3) cells. The class given is functional, cell-based. An outline of the steps:
(§1)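 ⁴⁵Ca²⁺ uptake into rat pituitary GH3 cells depolarized with 50 mM K⁺, used as the measure of channel activation. EC50 is the test concentration producing 50% of the maximal uptake obtained with Bay K 8644.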

In test [3] the test system is GH3. The test is described as follows: Tested for the increase in [Ca2+] uptake into rat pituitary growth hormone3 (GH3) cells at 10 uM. The format is functional. Particulars: read-out: Inhibition. In outline: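 Rat pituitary GH3 cells were depolarized with 50 mM K⁺ and ⁴⁵Ca²⁺ uptake was measured at a single 10 µM test concentration. Response is expressed relative to the maximal uptake produced by Bay K 8644.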

The species entered for test [4] is Cavia porcellus. Kind of test: Tested for the force increase in guinea pig atria at 100 uM. The note with it: read-out: Inhibition. The format is functional. An outline of the steps: (§2)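 Guinea pig atria paced at 1 Hz, with developed tension recorded at a single test concentration (10, 30 or 100 µM). The increase is given as a percentage of the isoprenaline maximum.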

Test [5] is filed under the species Cavia porcellus. Kind of test: Tested for the force increase in guinea pig atria at 10 uM. The format is functional. An outline of the steps: as §2
Test [6] is filed under the species Cavia porcellus. The test is described as follows: Tested for the force value required to increase developed tension to 50% of the isoprenaline maximum at 10 uM. The format is functional.
The test system of test [7] is GH3. The test is described as follows: Tested for the 50% of the maximal [Ca2+] uptake produced by Bay K 8644 at 1 uM in rats. The class given is functional, Rattus norvegicus.
The subject of test [8] is GH3. The test is described as follows: Tested for 45 [Ca2+] uptake in rat pituitary growth hormone3 (GH3) cells. The class given is functional, cell-based. In outline:
as §1

Test [9] has as its system GH3. Kind of test: Tested for the inhibition of [Ca2+] uptake into rat pituitary growth hormone3 (GH3) cells at 10 uM. The class given is functional.
The species entered for test [10] is Cavia porcellus. Kind of test: Tested for the force increase in guinea pig atria at 30 uM. The class given is functional. In outline:
as §2

For test [11], the species on record is Cavia porcellus. The test is described as follows: Tested for the force value required to increase developed tension to 50% of the isoprenaline maximum at 0.3 uM. The class given is functional.
Test [12] deals with GH3. The test is described as follows: Tested for the 50% of the maximal [Ca2+] uptake produced by Bay K 8644 at 10 uM in rats. The class given is functional, Rattus norvegicus.

Regarding `COC(=O)c1c(C)[nH]c(C)c1C(=O)c1ccccc1Cl`, the pEC50 in the test filed under Cavia porcellus [1] is 4.85; with GH3 [2] it was 5.48.
As for `COC(=O)c1c(C)[nH]c(C)c1C(=O)c1ccccc1[N+](=O)[O-]`, the Ca2+ uptake increase (% of Bay K 8644 maximum) at 10 µM in the test with GH3 [3] was determined as 0%. For the same compound, the Atrial force increase (% of isoprenaline maximum) at 100 µM in the test listed under Cavia porcellus [4] is 17%.
Turning to `COC(=O)c1c(C)[nH]c(C)c1C(=O)c1c(Cl)cccc1Cl`, the Ca2+ uptake increase (% of Bay K 8644 maximum) at 10 µM in the test on GH3 [3] stood at 0%. Also, the Atrial force increase (% of isoprenaline maximum) at 100 µM in the test filed under Cavia porcellus [4] worked out at 0%.
Turning to `COC(=O)c1c(C)[nH]c(C)c1C(=O)c1ccc(Cl)cc1Cl`, the Ca2+ uptake increase (% of Bay K 8644 maximum) at 10 µM with GH3 [3] amounted to 0%. For the same compound, the inhibition at 10 µM in the test listed under Cavia porcellus [5] worked out at 40%.
As to `COC(=O)c1c(C)[nH]c(C)c1C(=O)c1ccccc1I`, the negative-log EC50 (pEC50) in the test listed under Cavia porcellus [1] was 5.23; in the test on GH3 [2], 5.47.
As for `COC(=O)c1c(C)[nH]c(C)c1C(=O)c1ccccc1Br`, the figures for the negative logarithm of the EC50 (pEC50) in the test filed under Cavia porcellus [1] and with GH3 [2] were 5.05 and 5.62, respectively.
Consider `COC(=O)c1c(C)[nH]c(C)c1C(=O)c1cc(Cl)ccc1Cl`, for which the pEC50 is 5.40 in the test filed under Cavia porcellus [1] and 6.22 in the test on GH3 [2].
Take `COC(=O)c1c(C)[nH]c(C)c1C(=O)c1ccccc1C`: the values for the negative logarithm of the EC50 (pEC50) in the test listed under Cavia porcellus [1] and in the test on GH3 [2] were 5.02 and 5.44, respectively.
Consider `COC(=O)c1ccccc1C(=O)c1c(C)[nH]c(C)c1C(=O)OC`, for which the Ca2+ uptake increase (% of Bay K 8644 maximum) at 10 µM in the test with GH3 [3] was 0%. The Atrial force increase (% of isoprenaline maximum) at 100 µM in the test listed under Cavia porcellus [4] amounted to 16%.
Regarding `COC(=O)c1c(C)[nH]c(C)c1C(=O)c1ccccc1`, the pEC50 in the test filed under Cavia porcellus [1] is 4.66; with GH3 [2], 5.27.
Turning to `COC(=O)c1c[nH]cc1C(=O)c1ccccc1Cc1ccccc1`, the pEC50 in the test listed under Cavia porcellus [1] was 5.68; with GH3 [2] it was 5.21.
Take `COC(=O)c1c(C)[nH]c(C)c1C(=O)c1ccccc1C(F)(F)F`: the negative logarithm of the EC50 (pEC50) in the test filed under Cavia porcellus [1] is 5.32; in the test on GH3 [2], 5.37.
As for `COC(=O)C1=C(C)NC(C)=C([N+](=O)[O-])C1c1ccccc1C(F)(F)F` (centres undefined), the pEC50 in the test listed under Cavia porcellus [1] is 5.71; in the test on GH3 [8] it was 7.82. The values for the Max in the test filed under Cavia porcellus [6] and in the test on GH3 [7] were 61% and 100%, respectively.
Turning to `COC(=O)c1c(C)[nH]c(C)c1C(=O)c1ccccc1OC`, the Ca2+ uptake increase (% of Bay K 8644 maximum) at 10 µM in the test with GH3 [3] was 0%. For the same compound, in the test listed under Cavia porcellus [4], the Atrial force increase (% of isoprenaline maximum) at 100 µM was 44%.
For `COC(=O)c1c(C(=O)c2ccccc2Cc2ccccc2)c[nH]c1C`, the results for the pEC50 in the test filed under Cavia porcellus [1] and with GH3 [2] were 6.34 and 6.38, respectively.
Take `COC(=O)c1c(C)[nH]c(C)c1C(=O)c1ccccc1F`: the pEC50 in the test filed under Cavia porcellus [1] was 4.15; in the test with GH3 [2], 5.89.
`COC(=O)c1c(C)[nH]c(C)c1C(=O)c1cccc(Cl)c1Cl` came in with an inhibition at 10 µM in the test on GH3 [9] of 0%. The compound also came in with an inhibition at 30 µM in the test filed under Cavia porcellus [10] of 18%.
Turning to `COC(=O)c1c(C)[nH]c(C)c1C(=O)c1ccccc1Cc1ccccc1`, the figures for the pEC50 in the test filed under Cavia porcellus [1] and in the test with GH3 [8] were 7.31 and 7.80, respectively. Also, the results for the Max in the test listed under Cavia porcellus [11] and in the test with GH3 [12] were 105% and 383%, respectively.
Consider `COC(=O)c1c[nH]c(C)c1C(=O)c1ccccc1Cc1ccccc1`, for which the pEC50 in the test filed under Cavia porcellus [1] was 6.84; in the test on GH3 [2], 7.05.
For `COC(=O)c1c(C)[nH]c(C)c1C(=O)c1ccccc1OC(=O)c1ccccc1O` the same measures were 5.42 and 6.30.

Broadly, the pEC50 is the EC50 on a negative log10 scale, so that one unit is a factor of ten. A word on the inhibition: it is the relative decrease from the control value, in per cent. Low values mean a weak effect, high ones a strong effect.
